ChEMBL document CHEMBL1154946, “Synthetic atpenin analogs: Potent mitochondrial inhibitors of mammalian and fungal succinate-ubiquinone oxidoreductase” (Bioorg Med Chem Lett, 2010)
pIC50: −log10 of the molar value. Calls of active or inactive are those of the source. No cut-off for these calls is given here.

Tests used:
[1] = Inhibition of bovine heart sub-mitochondrial membrane SQR assessed as ubiquinol-dependent reduction of DCIP after 10 mins by spectrophotometry; design: species or system Bos taurus
Method in brief: (§1)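 Complex II (SQR) activity in sub-mitochondrial membranes from bovine heart or Septoria nodorum, run in plate format. 20 mM succinate serves as electron donor, with decyl ubiquinone as acceptor and DCIP as terminal dye acceptor. The reaction is started by adding succinate and runs 10 min. Read-out is spectrophotometric, giving IC50.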

[2] = Inhibition of Septoria nodorum sub-mitochondrial membrane SQR assessed as ubiquinol-dependent reduction of DCIP after 10 mins by spectrophotometry; design: species or system Parastagonospora nodorum; method in brief: as §1
[3] = test system: Parastagonospora nodorum; assay: Antifungal activity against Septoria nodorum at 200 ppm by whole plant assay; format: functional, organism-based
[4] = test system: Parastagonospora nodorum; assay: Antifungal activity against Septoria nodorum at 200 ppm; format: functional, organism-based

| Compound | pIC50 [1] | pIC50 [2] | Activity [3] | Activity [4] |
| --- | --- | --- | --- | --- |
| O=C(Nc1ccccc1-c1ccc(Cl)cc1)c1cccnc1Cl [BOSCALID] | 5.75 | 6.61 |  |  |
| CCC(C)C(=O)c1c(O)nc(OC)c(OC)c1O (stereo not drawn) | 7.02 | 5.59 | inactive | inactive |
| COc1nc(O)c(C(=O)c2ccc(Cl)cc2)c(O)c1OC | 6.49 | < 4.52 | inactive | inactive |
| COc1nc(OS(C)(=O)=O)c(C(=O)c2ccc(Cl)cc2)c(OS(C)(=O)=O)c1OC | < 4.52 | < 4.52 | inactive | inactive |
| COc1nc(O)c(C(=O)C(C)Cc2ccc(C(C)(C)C)cc2)c(O)c1OC (stereo not drawn) | 8.10 | 7.62 | inactive | inactive |
| COc1[nH]c(OC)c(C(=O)c2ccc(Cl)cc2)c(=O)c1OC | < 4.52 | < 4.52 | inactive | inactive |
| COc1[nH]c(Br)c(C(=O)c2ccc(Cl)cc2)c(=O)c1OC | 5.90 | 5.71 | inactive | inactive |
| COc1[nH]cc(C(=O)c2ccc(Cl)cc2)c(=O)c1OC | 5.47 | 4.57 | inactive | inactive |
| COc1nc(O)c(C(=O)C2CCCCC2)c(O)c1OC | 6.90 | 5.75 | inactive | inactive |
| CCCCC(CC)C(=O)c1c(O)nc(OC)c(OC)c1O (stereo not drawn) | 6.90 | 6.63 | inactive | inactive |
| COc1nc(O)c(C(=O)C(c2ccccc2)c2ccccc2)c(O)c1OC | 6.20 | < 4.52 | inactive | inactive |
| COc1nc(OC(C)=O)c(C(=O)c2ccc(Cl)cc2)c(OC(C)=O)c1OC | < 4.52 | < 4.52 | inactive | inactive |
| COc1nc(O)c(C(=O)C(C)CCC=C(C)C)c(O)c1OC (stereo not drawn) | 8.30 | 7.29 | inactive | inactive |
| COc1[nH]cc(C(=O)c2ccc(-c3ccccc3)cc2)c(=O)c1OC | 6.10 | 5.56 | inactive | inactive |
| CCC(C)C(=O)c1c[nH]c(OC)c(OC)c1=O (stereo not drawn) | < 4.52 | < 4.52 | inactive | inactive |
| COc1ccc(C(=O)c2c[nH]c(OC)c(OC)c2=O)cc1 | < 4.52 | < 4.52 | inactive | inactive |
| COc1[nH]cc(C(=O)c2ccc(Oc3ccccc3)cc2)c(=O)c1OC | 6.31 | 5.39 | inactive | inactive |
| COc1[nH]c(=O)c(C(=O)[C@@H](C)C[C@H](C)[C@@H](Cl)CCl)c(O)c1OC [ATPENIN A5] | 8.40 | 7.96 |  |  |
| COc1nc(O)c(C(=O)c2cccc(Oc3ccccc3)c2)c(O)c1OC | 6.95 | 5.63 | inactive | inactive |
| COc1[nH]cc(C(=O)c2ccc3ccccc3c2)c(=O)c1OC | 4.89 | 4.68 | inactive | inactive |
| COc1[nH]cc(C(=O)c2cccc(Cl)c2)c(=O)c1OC | 5.18 | < 4.52 | inactive | inactive |
| COc1nc(O)c(C(=O)C(C)c2ccccc2)c(O)c1OC (stereo not drawn) | 8.10 | 6.52 | inactive | inactive |
| COc1[nH]cc(C(=O)c2ccccc2Oc2ccccc2)c(=O)c1OC | < 4.52 | < 4.52 | inactive | inactive |
| CCCCC(C)C(=O)c1c(O)nc(OC)c(OC)c1O (stereo not drawn) | 7.70 | 6.91 | inactive | inactive |
| COc1[nH]cc(C(=O)c2cccc(Oc3ccccc3)c2)c(=O)c1OC | 6.34 | 5.53 | inactive | inactive |
| CCCCCCCCCC(C)C(=O)c1c(O)nc(OC)c(OC)c1O (stereo not drawn) | 8.52 | 8.40 | inactive | inactive |
| COc1[nH]c(C)c(C(=O)c2ccc(Cl)cc2)c(=O)c1OC | 4.86 | 4.86 | inactive | inactive |
| COc1[nH]cc(C(=O)c2ccccc2Cl)c(=O)c1OC | < 4.52 | < 4.52 | inactive | inactive |
